In ChEMBL document CHEMBL1275484, “Rifampin and rifaximin resistance in clinical isolates of Clostridium difficile” (Antimicrob Agents Chemother, 2008):

Assays:
Format in all cases: functional
Clostridioides difficile [1] = test: Antimicrobial activity against Clostridium difficile isolate 36 by agar dilution method
Method in brief: (§1)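 MIC by CLSI reference agar dilution for anaerobes, with endpoints read per M11-A7 and C. difficile […] as control. Rifaximin was dissolved in methanol, diluted in 0.1 M phosphate buffer pH 7.4 plus 0.45% SDS, and tested at 0.0009–256 μg/ml. Rifampin was dissolved in methanol, diluted in water, and tested at 0.00001–256 μg/ml.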

Clostridioides difficile [2] = test: Antimicrobial activity against Clostridium difficile isolate 38 by agar dilution method
Method in brief: (§2)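 CLSI reference agar dilution method for anaerobes, with endpoints read per guideline M11-A7. Rifaximin was dissolved in methanol, diluted in 0.1 M phosphate buffer (pH 7.4) with 0.45% SDS, and tested at 0.0009–256 μg/ml. Rifampin was dissolved in methanol, diluted in water, and tested at 0.00001–256 μg/ml. C. difficile ATCC […] served as control. Isolates were typed by HindIII REA.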

Clostridioides difficile [3] = test: Antimicrobial activity against Clostridium difficile isolate 39 by agar dilution method; method in brief: as §2
Clostridioides difficile [4] = test: Antimicrobial activity against Clostridium difficile isolate 40 by agar dilution method; method in brief: as §2
Clostridioides difficile [5] = test: Antimicrobial activity against Clostridium difficile isolate 45 by agar dilution method; method in brief: as §2
Clostridioides difficile [6] = test: Antimicrobial activity against rifaximin-resistant Clostridium difficile isolate 50 expressing RpoB R505K mutant by agar dilution method
Method in brief: as §1, with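 “MICs were found” for “MIC”, “by the” for “by”, “dilution method” for “dilution”, “with” for “plus”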

Clostridioides difficile [7] = test: Antimicrobial activity against Clostridium difficile isolate 51 by agar dilution method; method in brief: as §2
Clostridioides difficile [8] = test: Antimicrobial activity against Clostridium difficile isolate 63 by agar dilution method
Method in brief: (§3)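 CLSI reference agar dilution for anaerobes, with endpoints read per guideline M11-A7. Rifaximin was dissolved in methanol, diluted in 0.1 M phosphate buffer pH 7.4 with 0.45% SDS, and tested at 0.0009–256 μg/ml. Rifampin was dissolved in methanol, diluted in water, and tested at 0.00001–256 μg/ml. Control strain: C. difficile ATCC […]. Isolates were typed by HindIII REA.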

Clostridioides difficile [9] = test: Antimicrobial activity against rifaximin-resistant Clostridium difficile isolate 66 expressing RpoB D492N and R505K mutants by agar dilution method
Method in brief: as §1, with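 “MICs were found” for “MIC”, “by the” for “by”, “dilution method” for “dilution”, “with” for “plus”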

Clostridioides difficile [10] = test: Antimicrobial activity against Clostridium difficile isolate 79 by agar dilution method; method in brief: as §3
Clostridioides difficile [11] = test: Antimicrobial activity against Clostridium difficile isolate 3 by Etest
Method in brief: (§4)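 Rifampin MIC by Etest strip on brucella blood agar, run per the strip maker's instructions. Isolates were HindIII REA-typed clinical C. difficile.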

Clostridioides difficile [12] = test: Antimicrobial activity against Clostridium difficile isolate 9 by Etest
Method in brief: (§5)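 Rifampin MIC by Etest on brucella blood agar, run per the strip manufacturer's instructions, against clinical isolates typed by HindIII REA.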

Clostridioides difficile [13] = test: Antimicrobial activity against Clostridium difficile isolate 12 expressing RpoB H502N and R505K mutants by Etest
Method in brief: (§6)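 Rifampin Etest on clinical C. difficile isolates typed by HindIII REA, run per the strip manufacturer's instructions on brucella blood agar, with the MIC read from the strip.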

Clostridioides difficile [14] = test: Antimicrobial activity against Clostridium difficile isolate 14 by Etest; method in brief: as §4
Clostridioides difficile [15] = test: Antimicrobial activity against rifaximin-resistant Clostridium difficile isolate 18 expressing RpoB R505K mutant by Etest; method in brief: as §6
Clostridioides difficile [16] = test: Antimicrobial activity against Clostridium difficile isolate 20 by Etest; method in brief: as §4
Clostridioides difficile [17] = test: Antimicrobial activity against rifaximin-resistant Clostridium difficile isolate 22 expressing RpoB H502N and R505K mutants by Etest; method in brief: as §6
Clostridioides difficile [18] = test: Antimicrobial activity against Clostridium difficile isolate 23 by Etest; method in brief: as §4
Clostridioides difficile [19] = test: Antimicrobial activity against rifaximin-resistant Clostridium difficile isolate 26 expressing RpoB R505K mutant by Etest; method in brief: as §6
Clostridioides difficile [20] = test: Antimicrobial activity against Clostridium difficile isolate 31 by Etest; method in brief: as §4
Clostridioides difficile [21] = test: Antimicrobial activity against Clostridium difficile isolate 40 by Etest
Method in brief: (§7)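 Rifampin Etest strips were run on brucella blood agar following the manufacturer's instructions to give an MIC. Clinical isolates were typed by HindIII REA.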

Clostridioides difficile [22] = test: Antimicrobial activity against Clostridium difficile isolate 44 by Etest; method in brief: as §7
Clostridioides difficile [23] = test: Antimicrobial activity against Clostridium difficile isolate 46 by Etest; method in brief: as §7
Clostridioides difficile [24] = test: Antimicrobial activity against rifaximin-resistant Clostridium difficile isolate 50 expressing RpoB R505K mutant by Etest; method in brief: as §6
Clostridioides difficile [25] = test: Antimicrobial activity against Clostridium difficile isolate 58 by Etest; method in brief: as §7
Clostridioides difficile [26] = test: Antimicrobial activity against Clostridium difficile isolate 59 by Etest; method in brief: as §7
Clostridioides difficile [27] = test: Antimicrobial activity against Clostridium difficile isolate 60 by Etest; method in brief: as §7
Clostridioides difficile [28] = test: Antimicrobial activity against rifaximin-resistant Clostridium difficile isolate 65 expressing RpoB H502N and R505K mutants by Etest; method in brief: as §6
Clostridioides difficile [29] = test: Antimicrobial activity against rifaximin-resistant Clostridium difficile isolate 66 expressing RpoB D492N and R505K mutants by Etest; method in brief: as §6
Clostridioides difficile [30] = test: Antimicrobial activity against Clostridium difficile isolate 72 by Etest; method in brief: as §5
Clostridioides difficile [31] = test: Antimicrobial activity against Clostridium difficile isolate 76 by Etest; method in brief: as §5
Clostridioides difficile [32] = test: Antimicrobial activity against Clostridium difficile isolate 77 by Etest; method in brief: as §5
Clostridioides difficile [33] = test: Antimicrobial activity against Clostridium difficile isolate 1 by agar dilution method; method in brief: as §1
Clostridioides difficile [34] = test: Antimicrobial activity against Clostridium difficile isolate 3 by agar dilution method; method in brief: as §1
Clostridioides difficile [35] = test: Antimicrobial activity against Clostridium difficile isolate 5 by agar dilution method; method in brief: as §2
Clostridioides difficile [36] = test: Antimicrobial activity against Clostridium difficile isolate 6 by agar dilution method; method in brief: as §2
Clostridioides difficile [37] = test: Antimicrobial activity against Clostridium difficile isolate 7 by agar dilution method; method in brief: as §3
Clostridioides difficile [38] = test: Antimicrobial activity against Clostridium difficile isolate 11 by agar dilution method; method in brief: as §1
Clostridioides difficile [39] = test: Antimicrobial activity against Clostridium difficile isolate 13 by agar dilution method; method in brief: as §1
Clostridioides difficile [40] = test: Antimicrobial activity against Clostridium difficile isolate 14 by agar dilution method; method in brief: as §1
Clostridioides difficile [41] = test: Antimicrobial activity against Clostridium difficile isolate 15 by agar dilution method; method in brief: as §1
Clostridioides difficile [42] = test: Antimicrobial activity against rifaximin-resistant Clostridium difficile isolate 18 expressing RpoB R505K mutant by agar dilution method
Method in brief: as §1, with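 “MICs were found” for “MIC”, “by the” for “by”, “dilution method” for “dilution”, “with” for “plus”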

Clostridioides difficile [43] = test: Antimicrobial activity against Clostridium difficile isolate 20 by agar dilution method; method in brief: as §1
Clostridioides difficile [44] = test: Antimicrobial activity against rifaximin-resistant Clostridium difficile isolate 21 expressing RpoB H502N and R505K mutants by agar dilution method
Method in brief: as §1, with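 “MICs were found” for “MIC”, “by the” for “by”, “dilution method” for “dilution”, “with” for “plus”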

Clostridioides difficile [45] = test: Antimicrobial activity against rifaximin-resistant Clostridium difficile isolate 24 expressing RpoB H502N and R505K mutants by agar dilution method
Method in brief: as §1, with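 “MICs were found” for “MIC”, “by the” for “by”, “dilution method” for “dilution”, “with” for “plus”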

Clostridioides difficile [46] = test: Antimicrobial activity against Clostridium difficile isolate 29 by agar dilution method; method in brief: as §1
Clostridioides difficile [47] = test: Antimicrobial activity against Clostridium difficile isolate 30 by agar dilution method; method in brief: as §1
Clostridioides difficile [48] = test: Antimicrobial activity against Clostridium difficile isolate 34 by agar dilution method; method in brief: as §1

Measured: MIC

CO[C@H]1/C=C/O[C@@]2(C)Oc3c(C)c(O)c4c(O)c(c(/C=N/N5CCN(C)CC5)c(O)c4c3C2=O)NC(=O)/C(C)=C\C=C\[C@H](C)[C@H](O)[C@@H](C)[C@@H](O)[C@@H](C)[C@H](OC(C)=O)[C@@H]1C [RIFAMPIN]
0.9 ng/mL: Clostridioides difficile [1] | Clostridioides difficile [3] | Clostridioides difficile [4] | Clostridioides difficile [5] | Clostridioides difficile [7] | Clostridioides difficile [40] | Clostridioides difficile [41] | Clostridioides difficile [43] | Clostridioides difficile [46] | Clostridioides difficile [47] | Clostridioides difficile [48]
> 256000 ng/mL: Clostridioides difficile [9] | Clostridioides difficile [44] | Clostridioides difficile [45]
> 32000 ng/mL: Clostridioides difficile [13] | Clostridioides difficile [15] | Clostridioides difficile [17] | Clostridioides difficile [19] | Clostridioides difficile [24] | Clostridioides difficile [28] | Clostridioides difficile [29]
0.09 ng/mL: Clostridioides difficile [39]
0.4 ng/mL: Clostridioides difficile [2] | Clostridioides difficile [8]
3 ng/mL: Clostridioides difficile [12]
0.06 ng/mL: Clostridioides difficile [10] | Clostridioides difficile [33] | Clostridioides difficile [34] | Clostridioides difficile [35] | Clostridioides difficile [36] | Clostridioides difficile [37] | Clostridioides difficile [38]
4 ng/mL: Clostridioides difficile [11]
128000 ng/mL: Clostridioides difficile [6] | Clostridioides difficile [42]
< 2 ng/mL: all other assays above
